# APP 5'UTR act: APP 5'UTR luciferase reporter activation | SH-SY5Y APP 5'UTR luciferase reporter, luminescence; zero percent = DMSO vehicle wells | activation, % at 2 µM | 190,000 tested, 1% active;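 active = activation above a set limit, based on mean plus 3 SD of controls, cut at about 140% in these data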
# FLuc inhib CS: inhibits firefly luciferase, flagging false hits in luciferase inhibition screens. inhibition, % at 10 µM. ATPLite firefly luciferase biochemical luminescence, 10 min. 200,000 tested, 1.5% active. AID 1006. P08659;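 active = inhibition above about 50% when tested at 10 µM, limit read from the data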
# Target sequence (P08659 whole entry, looked up): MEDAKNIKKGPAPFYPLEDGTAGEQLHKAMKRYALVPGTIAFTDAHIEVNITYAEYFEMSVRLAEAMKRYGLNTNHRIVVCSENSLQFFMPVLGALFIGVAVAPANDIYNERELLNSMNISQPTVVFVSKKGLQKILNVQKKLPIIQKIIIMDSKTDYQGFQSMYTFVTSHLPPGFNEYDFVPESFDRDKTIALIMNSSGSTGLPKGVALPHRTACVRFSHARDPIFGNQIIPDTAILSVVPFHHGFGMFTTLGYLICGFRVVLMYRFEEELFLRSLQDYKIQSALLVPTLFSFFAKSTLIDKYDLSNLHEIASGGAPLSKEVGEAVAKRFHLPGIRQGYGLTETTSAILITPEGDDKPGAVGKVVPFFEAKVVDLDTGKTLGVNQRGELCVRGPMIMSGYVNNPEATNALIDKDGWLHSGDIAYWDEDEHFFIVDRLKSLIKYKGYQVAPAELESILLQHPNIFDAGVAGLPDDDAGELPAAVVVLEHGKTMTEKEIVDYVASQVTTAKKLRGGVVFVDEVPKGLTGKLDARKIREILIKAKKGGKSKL
# FLuc act counter: affects firefly luciferase, flagging false hits in luciferase stimulation screens | P08659 | ATPlite luciferase biochemical, luminescence, 10 min; 0 = ATP-free wells, 1 = DMSO control | activation factor at 10 µM | 200,000 tested, under 10 active;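 active = luciferase activation factor, scaled between plate controls, of at least 2 with compound at 10 µM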
#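 Assay system: Luciferase/luciferin reagent mix; Medium: PBS as buffer for the ATP substrate; Dosing: test compounds dosed from 2 mM stocks in 100% DMSO; Times: 10 min, room temperature; Signal: luminescence from luciferase reaction; Read-out: luciferase activation; Controls: No-ATP low control, compound-free enzyme-plus-ATP high control.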
# NF-kB neuron act: compounds increasing NF-kB expression in human neuronal cells. 190,000 tested, 1.6% active. NF-kB reporter expression; stronger effect = higher value. fold change at 12.5 µM; in the data active = fold change above about 3.3
# STAT1 act: increases IFN-gamma driven STAT1 reporter signal | NIH 3T3 STAT1-luciferase reporter, luminescence; 100% = IFN-gamma alone, no compound | activation (% of control), % at 5.5 µM | 200,000 tested, 2.6% active | AID 932;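 active = activation above the screen-wide mean activation plus 3 SD, cut at about 130% in these data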;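 also: raw ratio to IFN-gamma control signal so 100% means no change and 0% no light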
# An asterisk follows results filed as active; . = no result shown. Shown are actives, neighbours in structure and some others; about 4.3% of the full set was active somewhere.
SMILES,APP 5'UTR act,FLuc inhib CS,FLuc act counter,NF-kB neuron act,STAT1 act
COc1ccc(Cl)cc1-c1nc(SCC(=O)NC2CC2)n[nH]1,14.9,1.7,1,1.11,79.7
Cc1cc(C(=O)CSc2nn(-c3ccccc3)c(=S)s2)c(C)n1Cc1ccco1,-0.5,-2.4,1,0.84,99.4
O=c1sc(N2CCN(c3ccc(F)cc3)CC2)nc2ccsc12,14.8,-0.8,1,1.44,122.9
CC/C(=N\NC(=O)c1ccoc1C)c1ccc(C)o1,114.2,0.4,1,2,130.1*
O=C(Nc1nc2ccccc2s1)c1cc2c(s1)-c1ccccc1OC2,4.6,-4.2,1,2,121.7
COc1ccc(-c2ccc(SC)nn2)cc1,113.7,93.7*,0.1,.,46.1
CC(=O)c1ccc(NC(=O)CN2C(=O)/C(=C/C=C/c3ccccc3)SC2=S)cc1,15.8,1.1,1,0.98,110.2
O=C(NCCCCc1ccccc1)c1ccccc1Cl,10.4,-2.8,1,1.18,109.1
Cn1ncc2c1ncn1nc(CCc3ccccc3)nc21,29.3,10.0,0.9,3.8*,142.5*
CC(Oc1ncnc2ccccc12)C(=O)Nc1cccc(S(=O)(=O)N2CCOCC2)c1 (stereo not drawn),-7.1,-0.3,1,1,94.9
CCOc1ccc(/C=C/C2=NNC(=O)CC2)cc1,50.5,32.2,0.7,2.05,128.7*
COc1ccccc1-c1nn2c(=O)cc(C)nc2s1,9.1,15.9,0.8,1.53,114.9
Cc1cc(C)c(C(=O)COC(=O)c2cccnc2Cl)c(C)c1,7.8,-1.4,1,1.63,122.5
CC(C)N(Cc1ccccc1)C(=O)COC(=O)c1ccc2c(c1)OCCO2,3.8,-2.5,1,0.85,98.5
COC(=O)[C@@H]1CCCN1C(=O)CCc1nnc(CCC2CCCCC2)o1,54.8,-0.5,1,2.64,139.3*
C=CCNC(=O)COc1ccc(Br)cc1Cl,39.2,17.3,0.8,2.32,131.9*
O=C(COc1ccccc1[N+](=O)[O-])Nc1ccc2c(c1)OCO2,105.7,58.3*,0.4,.,150.1*
Cc1ccc(NC(=O)CCC(=O)NNC(=O)NC2CCCCC2)c(C)c1,8.4,2.5,1,0.92,97.2
Cc1nc2c3cnn(-c4ccc(C)c(C)c4)c3ncn2n1,.,7.2,0.9,4.26*,148.2*
COc1ccc(NC(=O)c2[nH]c(C)c(C(C)=O)c2C)cc1Cl,22.5,2.2,1,1.09,101.9
CC(c1ccco1)N(C(=O)COc1ccc(Cl)cc1Cl)c1ccccn1 (stereo not drawn),197.0*,33.1,0.7,3.95*,122.1
O=C(c1nn(Cc2ccccc2)c(=O)c2ccccc12)N1CCN(C/C=C/c2ccccc2)CC1,5.4,-4.8,1,0.57,92.3
O=C(N/N=C\c1ccc(F)cc1)c1ccc(F)cc1,14.7,58.4*,0.4,1.83,145.4*
O=C(CCc1nnc(-c2ccc3c(c2)OCO3)o1)N1CCC(c2ccc(F)cc2)C1 (stereo not drawn),49.6,-7.9,1.1,1.2,134.3*
Cc1ccc2cc(CCNC(=O)c3cccs3)c(=O)[nH]c2c1,127.4,-3.4,1,2.21,138.9*
SMILES,APP 5'UTR act,FLuc inhib CS,FLuc act counter,NF-kB neuron act,STAT1 act
O=C(N/N=C/c1cn(-c2ccccc2)nc1-c1cc2ccccc2o1)c1ccncc1,187.8*,25.5,0.7,2.63,143.5*
Cc1ccc(OCCSc2nc(N)cc(N)n2)cc1,74.3,21.0,0.8,2.53,137.5*
CN1CCN(Cc2cc(Cl)c3cccnc3c2OC(=O)c2cccs2)CC1,-3.8,-7.7,1.1,13.1*,90.8
Cc1ccc(C(=O)N2CCOCC2)c(F)c1F,-28.5,2.2,1,1.38,97.4
Cc1ccc(-n2[nH]c(=O)c(-c3ccccn3)c2C)cc1,2.6,79.1*,0.2,0.97,29.9
CCc1ccc(/C=C/C(=O)C2C(=O)c3ccccc3C2=O)cc1,20.2,96.3*,0,1.09,65.4
COc1ccc2c(Cl)c(C(=O)N/N=C3\CCCC(=O)C3)sc2c1,29.3,4.4,1,1.06,128.4
Cc1nn(-c2ccc3ccccc3c2)c(=O)c2ccccc12,142.4*,13.1,0.9,3.21,149.2*
Cc1cc(C(=O)CN2C(=O)C(=O)N(Cc3ccccc3)C2=O)c(C)n1-c1ccc2c(c1)OCCO2,27.8,-6.6,1.1,0.8,92.3
O=C(/C=C\c1ccc(-c2cccc([N+](=O)[O-])c2)o1)N1CCOCC1,18.1,3.8,1,1.01,128.6*

# High-throughput results as filed in PubChem.
